In experiment [1] the target is T1, Sodium- and chloride-dependent glycine transporter 1 (Homo sapiens, UniProt P48067).
T1 sequence (P48067 whole entry): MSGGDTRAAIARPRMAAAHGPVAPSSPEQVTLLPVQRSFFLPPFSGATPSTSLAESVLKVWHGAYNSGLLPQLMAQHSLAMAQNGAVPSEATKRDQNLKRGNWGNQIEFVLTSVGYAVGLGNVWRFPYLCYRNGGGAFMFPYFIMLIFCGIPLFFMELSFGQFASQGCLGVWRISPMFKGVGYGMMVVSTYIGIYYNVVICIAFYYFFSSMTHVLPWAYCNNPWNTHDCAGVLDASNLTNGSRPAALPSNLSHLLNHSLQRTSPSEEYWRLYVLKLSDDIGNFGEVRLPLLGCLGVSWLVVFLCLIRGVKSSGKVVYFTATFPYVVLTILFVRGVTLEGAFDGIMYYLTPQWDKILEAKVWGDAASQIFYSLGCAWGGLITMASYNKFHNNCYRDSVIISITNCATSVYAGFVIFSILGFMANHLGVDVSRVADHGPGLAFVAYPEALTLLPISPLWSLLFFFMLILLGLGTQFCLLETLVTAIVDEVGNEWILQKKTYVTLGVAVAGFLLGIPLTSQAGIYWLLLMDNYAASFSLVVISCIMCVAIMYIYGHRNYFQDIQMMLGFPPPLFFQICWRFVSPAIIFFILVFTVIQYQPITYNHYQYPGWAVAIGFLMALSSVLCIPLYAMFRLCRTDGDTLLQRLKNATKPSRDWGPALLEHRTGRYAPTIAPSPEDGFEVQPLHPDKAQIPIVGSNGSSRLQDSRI
The experiment is described as follows: Inhibition of [3H]glycine uptake at GlyT1.

The target of another experiment is Nociceptin receptor (Homo sapiens, UniProt P41146). Briefly: Displacement of [3H]NOP from human NOP receptor expressed in HEK293 cells. Format: cell-based. In short, it runs like this: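 Radioligand binding using membranes from HEK293 cells stably (permanently) transfected with human NOP receptor; displacement of [3H]-NOP measured.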
Sequence of Nociceptin receptor (P41146 whole entry): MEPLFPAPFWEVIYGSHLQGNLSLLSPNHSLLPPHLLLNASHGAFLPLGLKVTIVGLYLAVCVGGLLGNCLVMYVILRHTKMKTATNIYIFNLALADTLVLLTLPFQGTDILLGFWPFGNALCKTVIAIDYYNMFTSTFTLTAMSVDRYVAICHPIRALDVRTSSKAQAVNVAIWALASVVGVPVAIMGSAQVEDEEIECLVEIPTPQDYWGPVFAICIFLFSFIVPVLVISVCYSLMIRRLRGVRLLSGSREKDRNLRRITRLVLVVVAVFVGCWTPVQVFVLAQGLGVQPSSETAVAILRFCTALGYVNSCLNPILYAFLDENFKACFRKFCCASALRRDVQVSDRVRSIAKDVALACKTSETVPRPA
(In a radioligand displacement assay an active substance lowers the binding of a labelled ligand.)

The target of experiment [2] is T2, Sodium- and chloride-dependent glycine transporter 2 (Homo sapiens, UniProt Q9Y345).
T2 sequence (Q9Y345 whole entry): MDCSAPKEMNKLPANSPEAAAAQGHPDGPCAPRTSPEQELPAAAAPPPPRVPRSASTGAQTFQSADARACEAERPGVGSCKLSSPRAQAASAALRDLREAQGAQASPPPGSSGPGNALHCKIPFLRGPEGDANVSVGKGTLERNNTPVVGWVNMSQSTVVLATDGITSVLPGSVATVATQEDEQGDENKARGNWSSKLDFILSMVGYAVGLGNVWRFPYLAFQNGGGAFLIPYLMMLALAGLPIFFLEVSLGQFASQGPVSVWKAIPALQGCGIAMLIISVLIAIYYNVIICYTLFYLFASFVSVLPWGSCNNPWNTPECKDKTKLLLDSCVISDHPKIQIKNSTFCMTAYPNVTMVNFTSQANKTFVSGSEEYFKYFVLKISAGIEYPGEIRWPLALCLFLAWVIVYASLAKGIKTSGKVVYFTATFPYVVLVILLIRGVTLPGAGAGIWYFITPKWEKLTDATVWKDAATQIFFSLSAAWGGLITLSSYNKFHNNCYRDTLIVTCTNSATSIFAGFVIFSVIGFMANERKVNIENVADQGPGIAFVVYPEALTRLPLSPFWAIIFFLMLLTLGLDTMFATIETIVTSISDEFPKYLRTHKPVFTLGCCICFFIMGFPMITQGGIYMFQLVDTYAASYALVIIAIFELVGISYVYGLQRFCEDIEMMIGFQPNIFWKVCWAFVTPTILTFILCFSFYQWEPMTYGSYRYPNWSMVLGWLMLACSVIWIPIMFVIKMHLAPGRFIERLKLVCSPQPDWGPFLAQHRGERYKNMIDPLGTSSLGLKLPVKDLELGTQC
Briefly: Inhibition of [3H]glycine uptake at GlyT2.

pEC50, pIC50: −log10 of the molar value. A value given as a limit tells only on which side of the number the result lay.

Compound `O=C1NCC(c2ccc(Cl)c(Cl)c2)C12CCN(C1CCCCC1c1ccc(F)cc1)CC2` (single isomer, unassigned; diastereomer 2) showed a pEC50 in experiment [1] of 5.66.
`O=C1NCC(c2ccc(F)cc2)C12CCN(C1CCCCC1c1ccc(C(F)(F)F)cc1)CC2` (single isomer, unassigned; diastereomer 3) gave a pEC50 in experiment [1] of 6.89.
In experiment [1], `COc1ccc(C2CNC(=O)C23CCN(C2CCCCC2c2ccc(F)cc2)CC3)cc1` (stereo unspecified) gave a pEC50 of 6.95.
The same measure, in the same setting: then `O=C1NCC(c2ccc(F)cc2)C12CCN(C1CCCCC1c1ccc(C(F)(F)F)cc1)CC2` (stereo in doubt), with 7.04.
`O=C1NC[C@H](c2ccc(F)cc2)C12CCN([C@@H]1CCCC[C@@H]1c1ccc(F)cc1)CC2`: the pIC50 on Nociceptin receptor is < 5.00. Also, the pEC50 is 7.44 in experiment [1] and 4.40 in experiment [2].
With `O=C1NC[C@H](c2ccc(F)cc2)C12CCN([C@H]1CCCC[C@H]1c1ccc(F)cc1)CC2`, the pEC50 in experiment [1] was 5.89; in experiment [2], 5.08.
In experiment [1], `COc1ccc(C2CNC(=O)C23CCN(C2CCCCC2c2ccc(C)cc2)CC3)cc1` (single isomer, unassigned; diastereomer 1) had a pEC50 of 5.95.
Regarding `O=C1NC[C@@H](c2ccc(F)cc2)C12CCN([C@H]1CCCC[C@H]1c1ccc(F)cc1)CC2`, the pEC50 in experiment [1] was 5.97; in experiment [2], < 4.52.
As to `O=C1NC[C@@H](c2ccc(F)cc2)C12CCN([C@@H]1CCCC[C@@H]1c1ccc(F)cc1)CC2`, at Nociceptin receptor, the negative logarithm of the IC50 (pIC50) was < 5.00. Besides, the figures for the pEC50 in experiment [1] and in experiment [2] were 7.37 and 4.78, respectively.
`O=C1NCC(c2ccc(F)cc2)C12CCN(C1CCCCC1c1ccc(C(F)(F)F)cc1)CC2` (single isomer, unassigned; diastereomer 1) showed a pEC50 in experiment [1] of 5.63.
Consider `O=C1NCC(c2ccc(Cl)c(Cl)c2)C12CCN(C1CCCCC1c1ccc(F)cc1)CC2` (single isomer, unassigned; diastereomer 1), for which the negative-log EC50 (pEC50) in experiment [1] was 6.57.
The compound `O=C1NCC(c2ccccc2)C12CCN(C1CCCCC1c1ccc(F)cc1)CC2` (single isomer, unassigned; diastereomer 1) gave a negative logarithm of the EC50 (pEC50) in experiment [1] of 6.78. Compared with the last compound, the pEC50 is 0.21 log units higher.
The compound `O=C1NC[C@H](c2ccccc2)C12CCN([C@@H]1CCCC[C@@H]1c1ccccc1)CC2` had a negative-log EC50 (pEC50) in experiment [1] of 5.54.
For the compound `O=C1NCC(c2ccccc2)C12CCN(C1CCCCC1c1ccccc1)CC2` (stereo unspecified), the pIC50 at Nociceptin receptor was < 5.00. Further, the pEC50 in experiment [1] was 6.63; in experiment [2], 4.60.
Consider `O=C1NCC(c2ccccc2)C12CCN(C1CCCCC1c1ccc(F)cc1)CC2` (single isomer, unassigned; diastereomer 2), for which the pEC50 in experiment [1] is 7.32.
With `COc1ccc(C2CNC(=O)C23CCN(C2CCCCC2c2ccc(C)cc2)CC3)cc1` (single isomer, unassigned; diastereomer 2), the negative logarithm of the EC50 (pEC50) in experiment [1] is 4.78. This pEC50 lies 2.54 log units lower than the previous one.
`O=C1NCC(c2ccc(F)cc2)C12CCN(C1CCCCC1c1ccc(C(F)(F)F)cc1)CC2` (single isomer, unassigned; diastereomer 2) showed a negative-log EC50 (pEC50) in experiment [1] of 6.02.
For the compound `O=C1NC[C@@H](c2ccccc2)C12CCN([C@H]1CCCC[C@H]1c1ccccc1)CC2`, at Nociceptin receptor, the pIC50 was < 5.00. Also, the negative logarithm of the EC50 (pEC50) is 6.61 in experiment [1] and 4.40 in experiment [2].
Regarding `O=C1NC[C@@H](c2ccccc2)C12CCN([C@@H]1CCCC[C@@H]1c1ccccc1)CC2`, the pEC50 in experiment [1] was 5.55.
With `O=C1NC[C@H](c2ccccc2)C12CCN([C@H]1CCCC[C@H]1c1ccccc1)CC2`, the negative-log IC50 (pIC50) on Nociceptin receptor is < 5.00. The negative-log EC50 (pEC50) in experiment [1] is 7.21.

Broadly, the pEC50 is the negative decadic logarithm of the EC50, by convention in mol/L. Broadly, the pIC50 is the IC50 on a negative log10 scale, so that one unit is a factor of ten. The low end stands for a large IC50, the high end for a small IC50.
